# Measured values taken from ChEMBL document CHEMBL4689842, “EUbOPEN Chemogenomics Library wave 1” (2021).
# Tested on: Fibroblast
# Assay: Multiplex assay against human fibroblast
# Type: toxicity, cell-based
# Summary of the method: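 Imaging took place on a CQ1 microscope at 37°C and 5% CO2 once compound had been added to live cells stained at seeding with Hoechst33342, BioTracker Green Microtubule Cytoskeleton Dye, MitoTracker Red and Annexin V Alexa Fluor 680. CellPathfinder machine-learning gating classed cells as Hoechst high-intensity objects or normal cells, classed normal cells as having healthy, pyknosed or fragmented nuclei, and classed pyknosed cells as mitotic or apoptotic. Tubulin, mitochondrial-mass and membrane-permeability phenotypes are per cents of the healthy-nucleus cells.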
# [1] = 12 h, 1 µM, compound concentration 1 uM, replicate 1
# [2] = 12 h, 1 µM, compound concentration 1 uM, replicate 2
# [3] = 12 h, 10 µM, compound concentration 10 uM, replicate 1
# [4] = 12 h, 10 µM, compound concentration 10 uM, replicate 2
# [5] = 24 h, 1 µM, compound concentration 1 uM, replicate 1
# [6] = 24 h, 1 µM, compound concentration 1 uM, replicate 2
# [7] = 24 h, 10 µM, compound concentration 10 uM, replicate 1
structure (smiles),measurement,setting,value
CC(C)[C@H](CO)Nc1nc(Nc2cccc(Cl)c2)c2ncn(C(C)C)c2n1 [PURVALANOLA],Population Apoptotic (%),[1],65%
same,Population Fragmented Nuclei (%),[1],30%
same,Population Healthy Nuclei (%),[1],39%
same,Population Hoechst High Intensity Objects (%),[1],17%
same,Population Membrane Permeable-Phenotype (%),[1],20%
same,Population Mitochondria Different-Phenotype (%),[1],7%
same,Population Mitotic Cells (%),[1],35%
same,Population Normal (%),[1],82%
same,Population Pyknosed Nuclei (%),[1],30%
same,Population Tubulin-Different-Phenotype (%),[1],48%
same,Total Cell Count,[1],241
same,Population Apoptotic (%),[2],50%
same,Population Fragmented Nuclei (%),[2],8%
same,Population Healthy Nuclei (%),[2],88%
same,Population Hoechst High Intensity Objects (%),[2],10%
same,Population Membrane Permeable-Phenotype (%),[2],7%
same,Population Mitochondria Different-Phenotype (%),[2],21%
same,Population Mitotic Cells (%),[2],50%
same,Population Normal (%),[2],89%
same,Population Pyknosed Nuclei (%),[2],3%
same,Population Tubulin-Different-Phenotype (%),[2],15%
same,Total Cell Count,[2],111
same,Population Apoptotic (%),[3],65%
same,Population Fragmented Nuclei (%),[3],24%
same,Population Healthy Nuclei (%),[3],38%
same,Population Hoechst High Intensity Objects (%),[3],17%
same,Population Membrane Permeable-Phenotype (%),[3],10%
same,Population Mitochondria Different-Phenotype (%),[3],54%
same,Population Mitotic Cells (%),[3],34%
same,Population Normal (%),[3],82%
same,Population Pyknosed Nuclei (%),[3],36%
same,Population Tubulin-Different-Phenotype (%),[3],95%
same,Total Cell Count,[3],143
same,Population Apoptotic (%),[4],83%
same,Population Fragmented Nuclei (%),[4],13%
same,Population Healthy Nuclei (%),[4],79%
same,Population Hoechst High Intensity Objects (%),[4],7%
same,Population Membrane Permeable-Phenotype (%),[4],23%
same,Population Mitochondria Different-Phenotype (%),[4],95%
same,Population Mitotic Cells (%),[4],16%
same,Population Normal (%),[4],92%
same,Population Pyknosed Nuclei (%),[4],6%
same,Population Tubulin-Different-Phenotype (%),[4],98%
same,Total Cell Count,[4],66
same,Population Apoptotic (%),[5],48%
same,Population Fragmented Nuclei (%),[5],32%
same,Population Healthy Nuclei (%),[5],49%
same,Population Hoechst High Intensity Objects (%),[5],18%
same,Population Membrane Permeable-Phenotype (%),[5],24%
same,Population Mitochondria Different-Phenotype (%),[5],7%
same,Population Mitotic Cells (%),[5],51%
same,Population Normal (%),[5],81%
same,Population Pyknosed Nuclei (%),[5],18%
same,Population Tubulin-Different-Phenotype (%),[5],60%
same,Total Cell Count,[5],248
same,Population Apoptotic (%),[6],60%
same,Population Fragmented Nuclei (%),[6],8%
same,Population Healthy Nuclei (%),[6],83%
same,Population Hoechst High Intensity Objects (%),[6],6%
same,Population Membrane Permeable-Phenotype (%),[6],5%
same,Population Mitochondria Different-Phenotype (%),[6],23%
same,Population Mitotic Cells (%),[6],40%
same,Population Normal (%),[6],93%
same,Population Pyknosed Nuclei (%),[6],8%
same,Population Tubulin-Different-Phenotype (%),[6],9%
same,Total Cell Count,[6],157
same,Population Apoptotic (%),[7],72%
same,Population Fragmented Nuclei (%),[7],26%
same,Population Healthy Nuclei (%),[7],47%
same,Population Hoechst High Intensity Objects (%),[7],20%
